One series deals with Plasmepsin I (Plasmodium falciparum, UniProt P39898). In words: Inhibition of Plasmodium falciparum recombinant PLM1. Put shortly:
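Recombinant proPfPLM I from E. coli BL21 Star (DE3) pLysS inclusion bodies, refolded and purified by anion exchange and size exclusion. Initial rates of cleavage of chromogenic Lys-Pro-Ile-Leu-Phe-Nph-Arg-Leu read spectrophotometrically. Ki from fits: Morrison competitive tight-binding equation, or for weaker binders at least six substrate and two or more inhibitor levels, competitive model.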

In another series the target is Plasmepsin II (Plasmodium falciparum, UniProt P46925). Put plainly: Inhibition of Plasmodium falciparum recombinant PLM2. Put shortly:
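Recombinant pro-PLM II (E. coli BL21(DE3) pLysS, refolded from inclusion bodies) activated in 100 mM sodium acetate pH 4.7, 37 °C, 90 min. Cleavage of Lys-Glu-Phe-Val-Phe-NPhe-Ala-Leu-Lys followed at 300 nm. Inhibitors at 1-100 nM, 1% DMSO final. Ki from IC50 via Cheng-Prusoff using Michaelis-Menten Km. Mean ± SD, at least two experiments in triplicate.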

Series [1] concerns Plasmodium falciparum. In words: Antiplasmodial activity against chloroquine-sensitive Plasmodium falciparum D10. In kind it is functional, organism-based. In outline:
(§1)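 P. falciparum (D10 and W2) grown in human A+ red cells, RPMI 1640 with 10% heat-inactivated A+ plasma, 37 °C, 1% O2/5% CO2/94% N2. Asynchronous cultures, 1-1.5% parasitemia, 1% hematocrit, exposed to serial dilutions (DMSO <1% final) for 72 h. IC50 is the mean of ≥3 experiments in duplicate.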

Series [2] relates to Plasmodium falciparum. Put plainly: Antiplasmodial activity against chloroquine-resistant Plasmodium falciparum W2. In kind it is functional, organism-based. Put shortly: as §1
The target in series [3] is Cathepsin D (Homo sapiens) (UniProt P07339). Put plainly: Inhibition of human cathepsin D at 5 uM.
Chain of Cathepsin D (Homo sapiens) (P07339 65-162 limits assumed): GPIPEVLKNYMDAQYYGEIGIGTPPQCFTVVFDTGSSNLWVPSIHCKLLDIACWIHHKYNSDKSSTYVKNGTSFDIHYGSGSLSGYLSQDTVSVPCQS
Chain of Cathepsin D (Homo sapiens) (P07339 169-412 limits assumed): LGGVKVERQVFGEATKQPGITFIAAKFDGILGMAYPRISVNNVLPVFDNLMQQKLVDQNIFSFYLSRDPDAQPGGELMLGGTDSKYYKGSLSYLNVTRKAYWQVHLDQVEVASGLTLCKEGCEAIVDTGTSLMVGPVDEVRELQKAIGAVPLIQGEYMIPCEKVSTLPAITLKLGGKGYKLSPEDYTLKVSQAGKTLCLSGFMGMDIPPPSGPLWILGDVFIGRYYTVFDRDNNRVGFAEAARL
Series [4] can be described thus: Cytotoxicity against human skin fibroblast at 100 uM by MTT assay. In kind it is cell-based. In outline: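 Primary human skin-biopsy fibroblasts, 8 × 10⁴ per well, grown in DMEM with 10% fetal calf serum, 1% penicillin/streptomycin and 1% L-glutamine. Proliferation followed by MTT test with or without compounds up to 100 µM.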
In series [5] the target is Plasmepsin II (Plasmodium falciparum) (UniProt P46925). In words: Inhibition of Plasmodium falciparum PLM2-induced human hemoglobin cleavage by SDS-PAGE. In outline: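 Hemoglobin (10 µg) digested by preactivated recombinant PLM II (200 ng) in 100 mM sodium acetate, pH 4.7, 37 °C, with vehicle or inhibitor for 0, 10, 30 and 60 min. Stopped with SDS loading dye, boiled 5 min, resolved on 18% polyacrylamide gel.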
Chain of Plasmepsin II (Plasmodium falciparum) (P46925 125-453 limits assumed): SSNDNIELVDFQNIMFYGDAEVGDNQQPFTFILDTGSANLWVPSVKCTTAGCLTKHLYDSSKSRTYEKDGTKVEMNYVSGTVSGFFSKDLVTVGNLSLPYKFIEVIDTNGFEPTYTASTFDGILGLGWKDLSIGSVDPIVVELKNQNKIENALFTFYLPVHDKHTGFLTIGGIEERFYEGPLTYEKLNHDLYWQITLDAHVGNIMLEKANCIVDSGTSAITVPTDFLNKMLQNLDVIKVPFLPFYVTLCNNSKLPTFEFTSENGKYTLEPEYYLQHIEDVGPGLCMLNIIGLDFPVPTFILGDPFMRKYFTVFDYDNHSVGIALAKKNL

For series [6], the target named is Cathepsin D (Homo sapiens) (UniProt P07339). Put plainly: Inhibition of human cathepsin D at 2 uM.
For series [7] the target is unchanged. In words: Inhibition of human cathepsin D at 100 uM.

The structures appear in SMILES notation. The source made the active and inactive calls. No cut-off for these calls is given here.

Chain of Plasmepsin II (P46925 whole entry): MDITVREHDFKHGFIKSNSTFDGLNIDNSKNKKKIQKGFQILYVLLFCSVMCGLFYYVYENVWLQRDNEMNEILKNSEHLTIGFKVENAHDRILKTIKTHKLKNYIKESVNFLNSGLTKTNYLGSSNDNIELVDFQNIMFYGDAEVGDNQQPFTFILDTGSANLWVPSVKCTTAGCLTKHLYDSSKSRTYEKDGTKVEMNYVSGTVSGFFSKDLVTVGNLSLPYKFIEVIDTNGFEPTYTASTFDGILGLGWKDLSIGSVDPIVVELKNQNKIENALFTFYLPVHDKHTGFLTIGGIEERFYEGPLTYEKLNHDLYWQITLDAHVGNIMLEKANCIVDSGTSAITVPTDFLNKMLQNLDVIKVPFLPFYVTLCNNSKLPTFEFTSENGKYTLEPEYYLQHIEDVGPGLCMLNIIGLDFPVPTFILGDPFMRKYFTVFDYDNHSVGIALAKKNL
Chain of Plasmepsin I (P39898 whole entry): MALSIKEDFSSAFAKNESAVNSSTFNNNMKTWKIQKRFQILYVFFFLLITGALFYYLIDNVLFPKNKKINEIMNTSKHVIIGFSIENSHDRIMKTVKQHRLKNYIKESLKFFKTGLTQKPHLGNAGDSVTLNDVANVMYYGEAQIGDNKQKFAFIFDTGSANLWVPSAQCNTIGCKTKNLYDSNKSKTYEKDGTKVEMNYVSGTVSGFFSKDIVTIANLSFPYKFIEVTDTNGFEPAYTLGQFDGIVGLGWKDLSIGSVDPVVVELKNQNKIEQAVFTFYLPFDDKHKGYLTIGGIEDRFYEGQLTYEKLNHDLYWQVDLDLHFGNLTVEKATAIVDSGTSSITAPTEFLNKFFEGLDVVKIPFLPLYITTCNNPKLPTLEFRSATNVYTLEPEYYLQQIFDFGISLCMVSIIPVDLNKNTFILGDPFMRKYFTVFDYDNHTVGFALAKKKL

With `CCCCNC(=O)C[C@H](O)[C@H](CC(C)C)NC(=O)[C@@H](NC(=O)COc1ccc2ccccc2c1)[C@@H](C)CC`, the Ki worked out at 0.727 µM at Plasmepsin I and 0.0589 µM at Plasmepsin II. Also, the figures for the IC50 in the series with Plasmodium falciparum [1] and in the series on Plasmodium falciparum [2] were 22.7 µM and 15.4 µM, respectively.
As for `CCCCNC(=O)C[C@H](O)[C@H](CC(C)C)NC(=O)[C@@H](NC(=O)c1ccc(Oc2ccc(C(=O)N[C@@H](CC(C)C)C(=O)N[C@@H](C)C(=O)NCCCC(C)Nc3cc(OC)cc4cccnc34)cc2)cc1)[C@@H](C)CC` (some centres not stated), in [3], the inhibition was found to be 50%. The inhibition constant (Ki) was 0.074 µM on Plasmepsin I and 0.0263 µM on Plasmepsin II. Moreover, the results for the IC50 with Plasmodium falciparum [1] and in the series on Plasmodium falciparum [2] were 0.2 µM and 0.3 µM, respectively. Also, the Activity in series [4] amounted to 15%. Also, the result in series [5] was Active.
Turning to `CCCCNC(=O)C[C@H](O)[C@H](CC(C)C)NC(=O)[C@@H](NC(=O)c1ccc(Oc2ccc(C(=O)N[C@@H](CC(C)C)C(=O)N[C@@H](CCCCNC(=O)OC(C)(C)C)C(=O)NCCCC(C)Nc3cc(OC)cc4cccnc34)cc2)cc1)C(C)CC` (some centres not stated), the Ki at Plasmepsin I was 0.23 µM; at Plasmepsin II, 0.403 µM. Also, the IC50 was 4.05 µM with Plasmodium falciparum [1] and 3.5 µM with Plasmodium falciparum [2].
Regarding `CCCCNC(=O)C[C@H](O)[C@H](CC(C)C)NC(=O)[C@@H](NC(=O)c1ccc(Oc2ccc(C(=O)N[C@@H](CC(C)C)C(=O)NCCCC(C)Nc3cc(OC)cc4cccnc34)cc2)cc1)[C@@H](C)CC` (some centres not stated), the results for the Ki on Plasmepsin I and on Plasmepsin II were 0.765 µM and 0.0121 µM, respectively. The IC50 in the series with Plasmodium falciparum [1] was 0.7 µM; with Plasmodium falciparum [2], 0.5 µM. In series [6], this compound had an inhibition of 30%. The outcome in series [5] was Active.
Regarding `CCCCNC(=O)C[C@H](O)[C@H](CC(C)C)NC(=O)[C@@H](NC(=O)c1ccc(Oc2ccc(C(=O)N[C@@H](C)C(=O)N[C@@H](CCCCN)C(=O)NCCCC(C)Nc3cc(OC)cc4cccnc34)cc2)cc1)[C@@H](C)CC` (some centres not stated), the Ki at Plasmepsin I worked out at 0.033 µM; at Plasmepsin II, 0.0106 µM. Further, the IC50 in the series with Plasmodium falciparum [1] worked out at 0.8 µM; with Plasmodium falciparum [2], 1.4 µM.
The corresponding values for `CCCCNC(=O)C[C@H](O)[C@H](CC(C)C)NC(=O)[C@@H](NC(=O)c1ccc(Oc2ccc(C(=O)N[C@@H](C)C(=O)N[C@@H](C)C(=O)NCCCC(C)Nc3cc(OC)cc4cccnc34)cc2)cc1)[C@@H](C)CC` (some centres not stated) are 0.001 µM, 0.0039 µM, 1.3 µM and 1.2 µM.
The corresponding values for `CCCCNC(=O)C[C@H](O)[C@H](CC(C)C)NC(=O)[C@@H](NC(=O)c1ccc(Oc2ccc(C(=O)NCCCC(C)Nc3cc(OC)cc4cccnc34)cc2)cc1)[C@@H](C)CC` (some centres not stated) are 0.081 µM, 0.0112 µM, 2.2 µM and 2 µM.
The corresponding values for `CCCCNC(=O)C[C@H](O)[C@H](CC(C)C)NC(=O)[C@@H](NC(=O)c1ccc(Oc2ccc(C(=O)N[C@@H](CC(C)C)C(=O)N[C@@H](CCCCN)C(=O)OCCC)cc2)cc1)C(C)CC` (some centres not stated) are 0.011 µM, 0.0099 µM, 4.5 µM and 3.8 µM.
The compound `CCCCNC(=O)C[C@H](O)[C@H](CC(C)C)NC(=O)[C@@H](NC(=O)c1ccc(Oc2ccc(C(=O)N[C@@H](CC(C)C)C(=O)N[C@@H](CCCCNC(=O)OC(C)(C)C)C(=O)OCCC)cc2)cc1)C(C)CC` (some centres not stated) gave an inhibition in series [7] of 37%. The figures for the Ki on Plasmepsin I and on Plasmepsin II were 0.017 µM and 0.011 µM, respectively. Besides, the IC50 in the series with Plasmodium falciparum [1] and with Plasmodium falciparum [2] was 0.1 µM throughout. Besides, the outcome in [5] was Active.
With `CCCCNC(=O)C[C@H](O)[C@H](CC(C)C)NC(=O)[C@@H](NC(=O)c1ccc(Oc2ccc(C(=O)N[C@@H](CC(C)C)C(=O)N[C@@H](CC(C)C)C(=O)NCCCC(C)Nc3cc(OC)cc4cccnc34)cc2)cc1)C(C)CC` (some centres not stated), the Ki at Plasmepsin I amounted to 0.058 µM; on Plasmepsin II, 0.103 µM. In addition, the IC50 with Plasmodium falciparum [1] came out at 3.6 µM; in the series on Plasmodium falciparum [2], 1.7 µM.

The values are drawn from ChEMBL document CHEMBL1137305, “High antiplasmodial activity of novel plasmepsins I and II inhibitors” (J Med Chem, 2006).
